{"source": "ChEMBL document CHEMBL5303300", "about": "“EUbOPEN Chemogenomics Library - Multiplex” (2023)", "key": {"[1]": {"tested_on": "Fibroblast", "test": "Multiplex assay against human fibroblast", "type": "toxicity, cell-based", "details": "number of replicates 2", "procedure,_shortened": "(§1)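 Tubulin, mitochondrial-mass and membrane-permeability phenotypes are per cents of healthy-nucleus cells. Cells were gated by CellPathfinder machine learning into Hoechst high-intensity objects or normal cells, normal cells into healthy, pyknosed or fragmented nuclei, and pyknosed cells into mitotic or apoptotic. Before that, live cells stained at seeding with Hoechst33342, BioTracker Green Microtubule Cytoskeleton Dye, MitoTracker Red and Annexin V Alexa Fluor 680 were imaged on a CQ1 microscope at 37°C and 5% CO2 after compound addition.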"}, "[2]": {"tested_on": "U2OS", "test": "Multiplex assay against U2OS", "type": "toxicity, cell-based", "details": "human, number of replicates 2", "procedure,_shortened": "as §1"}, "[3]": {"details": "12 h, 1 µM, compound concentration 1 uM"}, "[4]": {"details": "12 h, 10 µM, compound concentration 10 uM"}, "[5]": {"details": "24 h, 1 µM, compound concentration 1 uM"}, "[6]": {"details": "24 h, 10 µM, compound concentration 10 uM"}, "[7]": {"details": "48 h, 1 µM, compound concentration 1 uM"}, "[8]": {"details": "48 h, 10 µM, compound concentration 10 uM"}}, "note": "Several values for one entry are separate records, joined by “and”; a condition that tells them apart may be missing. Equal entries are not always repeated."}
{"smiles": "C=CC(=O)Nc1cccc(C)c1Nc1ncc2cc(-c3c(Cl)c(OC)cc(OC)c3Cl)ccc2n1", "values": [{"measurement": "Population Apoptotic (%)", "setting": "[1]; [3]", "value": "30% and 35%"}, {"measurement": "Population Fragmented Nuclei (%)", "setting": "[1]; [3]", "value": "11% and 9%"}, {"measurement": "Population Healthy Nuclei (%)", "setting": "[1]; [3]", "value": "73% and 66%"}, {"measurement": "Population Hoechst High Intensity Objects (%)", "setting": "[1]; [3]", "value": 0, "unit": "%"}, {"measurement": "Population Membrane Permeable-Phenotype (%)", "setting": "[1]; [3]", "value": 4, "unit": "%"}, {"measurement": "Population Mitochondria Different-Phenotype (%)", "setting": "[1]; [3]", "value": "0% and 1%"}, {"measurement": "Population Mitotic Cells (%)", "setting": "[1]; [3]", "value": "69% and 64%"}, {"measurement": "Population Normal (%)", "setting": "[1]; [3]", "value": "100% and 99%"}, {"measurement": "Population Pyknosed Nuclei (%)", "setting": "[1]; [3]", "value": "14% and 23%"}, {"measurement": "Population Tubulin-Different-Phenotype (%)", "setting": "[1]; [3]", "value": "12% and 9%"}, {"measurement": "Total Cell Count", "setting": "[1]; [3]", "value": "248 and 242"}, {"measurement": "Population Apoptotic (%)", "setting": "[1]; [4]", "value": "60% and 47%"}, {"measurement": "Population Fragmented Nuclei (%)", "setting": "[1]; [4]", "value": "35% and 15%"}, {"measurement": "Population Healthy Nuclei (%)", "setting": "[1]; [4]", "value": "40% and 60%"}, {"measurement": "Population Membrane Permeable-Phenotype (%)", "setting": "[1]; [4]", "value": "0% and 8%"}, {"measurement": "Population Mitochondria Different-Phenotype (%)", "setting": "[1]; [4]", "value": "1% and 4%"}, {"measurement": "Population Mitotic Cells (%)", "setting": "[1]; [4]", "value": "40% and 52%"}, {"measurement": "Population Normal (%)", "setting": "[1]; [4]", "value": "71% and 100%"}, {"measurement": "Population Pyknosed Nuclei (%)", "setting": "[1]; [4]", "value": "24% and 23%"}, {"measurement": "Population Tubulin-Different-Phenotype (%)", "setting": "[1]; [4]", "value": "17% and 21%"}, {"measurement": "Total Cell Count", "setting": "[1]; [4]", "value": "202 and 201"}, {"measurement": "Population Apoptotic (%)", "setting": "[1]; [5]", "value": "48% and 60%"}, {"measurement": "Population Fragmented Nuclei (%)", "setting": "[1]; [5]", "value": "10% and 9%"}, {"measurement": "Population Healthy Nuclei (%)", "setting": "[1]; [5]", "value": 71, "unit": "%"}, {"measurement": "Population Hoechst High Intensity Objects (%)", "setting": "[1]; [5]", "value": 0, "unit": "%"}, {"measurement": "Population Membrane Permeable-Phenotype (%)", "setting": "[1]; [5]", "value": "3% and 5%"}, {"measurement": "Population Mitochondria Different-Phenotype (%)", "setting": "[1]; [5]", "value": 1, "unit": "%"}, {"measurement": "Population Mitotic Cells (%)", "setting": "[1]; [5]", "value": "51% and 40%"}, {"measurement": "Population Normal (%)", "setting": "[1]; [5]", "value": 99, "unit": "%"}, {"measurement": "Population Pyknosed Nuclei (%)", "setting": "[1]; [5]", "value": "17% and 19%"}, {"measurement": "Population Tubulin-Different-Phenotype (%)", "setting": "[1]; [5]", "value": "8% and 9%"}, {"measurement": "Total Cell Count", "setting": "[1]; [5]", "value": "245 and 232"}, {"measurement": "Population Apoptotic (%)", "setting": "[1]; [6]", "value": "71% and 63%"}, {"measurement": "Population Fragmented Nuclei (%)", "setting": "[1]; [6]", "value": "38% and 17%"}, {"measurement": "Population Healthy Nuclei (%)", "setting": "[1]; [6]", "value": "41% and 63%"}, {"measurement": "Population Membrane Permeable-Phenotype (%)", "setting": "[1]; [6]", "value": "0% and 1%"}, {"measurement": "Population Mitochondria Different-Phenotype (%)", "setting": "[1]; [6]", "value": "0% and 9%"}, {"measurement": "Population Mitotic Cells (%)", "setting": "[1]; [6]", "value": "28% and 36%"}, {"measurement": "Population Normal (%)", "setting": "[1]; [6]", "value": "60% and 100%"}, {"measurement": "Population Pyknosed Nuclei (%)", "setting": "[1]; [6]", "value": "20% and 19%"}, {"measurement": "Population Tubulin-Different-Phenotype (%)", "setting": "[1]; [6]", "value": "7% and 20%"}, {"measurement": "Total Cell Count", "setting": "[1]; [6]", "value": "283 and 188"}, {"measurement": "Population Apoptotic (%)", "setting": "[1]; [7]", "value": "61% and 67%"}, {"measurement": "Population Fragmented Nuclei (%)", "setting": "[1]; [7]", "value": 12, "unit": "%"}, {"measurement": "Population Healthy Nuclei (%)", "setting": "[1]; [7]", "value": 73, "unit": "%"}, {"measurement": "Population Hoechst High Intensity Objects (%)", "setting": "[1]; [7]", "value": 0, "unit": "%"}, {"measurement": "Population Membrane Permeable-Phenotype (%)", "setting": "[1]; [7]", "value": "3% and 5%"}, {"measurement": "Population Mitochondria Different-Phenotype (%)", "setting": "[1]; [7]", "value": "1% and 0%"}, {"measurement": "Population Mitotic Cells (%)", "setting": "[1]; [7]", "value": "38% and 32%"}, {"measurement": "Population Normal (%)", "setting": "[1]; [7]", "value": 100, "unit": "%"}, {"measurement": "Population Pyknosed Nuclei (%)", "setting": "[1]; [7]", "value": "13% and 14%"}, {"measurement": "Population Tubulin-Different-Phenotype (%)", "setting": "[1]; [7]", "value": "6% and 14%"}, {"measurement": "Total Cell Count", "setting": "[1]; [7]", "value": "243 and 214"}, {"measurement": "Population Apoptotic (%)", "setting": "[1]; [8]", "value": 83, "unit": "%"}, {"measurement": "Population Fragmented Nuclei (%)", "setting": "[1]; [8]", "value": "40% and 15%"}, {"measurement": "Population Healthy Nuclei (%)", "setting": "[1]; [8]", "value": "40% and 71%"}, {"measurement": "Population Membrane Permeable-Phenotype (%)", "setting": "[1]; [8]", "value": "1% and 4%"}, {"measurement": "Population Mitochondria Different-Phenotype (%)", "setting": "[1]; [8]", "value": 4, "unit": "%"}, {"measurement": "Population Mitotic Cells (%)", "setting": "[1]; [8]", "value": 16, "unit": "%"}, {"measurement": "Population Normal (%)", "setting": "[1]; [8]", "value": "52% and 100%"}, {"measurement": "Population Pyknosed Nuclei (%)", "setting": "[1]; [8]", "value": "18% and 12%"}, {"measurement": "Population Tubulin-Different-Phenotype (%)", "setting": "[1]; [8]", "value": "10% and 11%"}, {"measurement": "Total Cell Count", "setting": "[1]; [8]", "value": "309 and 189"}, {"measurement": "Population Apoptotic (%)", "setting": "[2]; [3]", "value": "81% and 76%"}, {"measurement": "Population Fragmented Nuclei (%)", "setting": "[2]; [3]", "value": "9% and 3%"}, {"measurement": "Population Healthy Nuclei (%)", "setting": "[2]; [3]", "value": "69% and 91%"}, {"measurement": "Population Hoechst High Intensity Objects (%)", "setting": "[2]; [3]", "value": "1% and 0%"}, {"measurement": "Population Membrane Permeable-Phenotype (%)", "setting": "[2]; [3]", "value": "5% and 0%"}, {"measurement": "Population Mitochondria Different-Phenotype (%)", "setting": "[2]; [3]", "value": 0, "unit": "%"}, {"measurement": "Population Mitotic Cells (%)", "setting": "[2]; [3]", "value": "18% and 23%"}, {"measurement": "Population Normal (%)", "setting": "[2]; [3]", "value": "98% and 100%"}, {"measurement": "Population Tubulin-Different-Phenotype (%)", "setting": "[2]; [3]", "value": "75% and 77%"}, {"measurement": "Population Apoptotic (%)", "setting": "[2]; [4]", "value": "54% and 69%"}, {"measurement": "Population Healthy Nuclei (%)", "setting": "[2]; [4]", "value": "45% and 68%"}, {"measurement": "Population Hoechst High Intensity Objects (%)", "setting": "[2]; [4]", "value": 0, "unit": "%"}, {"measurement": "Population Membrane Permeable-Phenotype (%)", "setting": "[2]; [4]", "value": "0% and 5%"}, {"measurement": "Population Mitochondria Different-Phenotype (%)", "setting": "[2]; [4]", "value": "0% and 9%"}, {"measurement": "Population Mitotic Cells (%)", "setting": "[2]; [4]", "value": "45% and 30%"}, {"measurement": "Population Normal (%)", "setting": "[2]; [4]", "value": 100, "unit": "%"}, {"measurement": "Population Pyknosed Nuclei (%)", "setting": "[2]; [4]", "value": "33% and 26%"}, {"measurement": "Population Tubulin-Different-Phenotype (%)", "setting": "[2]; [4]", "value": "80% and 56%"}, {"measurement": "Population Apoptotic (%)", "setting": "[2]; [5]", "value": "71% and 50%"}, {"measurement": "Population Healthy Nuclei (%)", "setting": "[2]; [5]", "value": "63% and 88%"}, {"measurement": "Population Hoechst High Intensity Objects (%)", "setting": "[2]; [5]", "value": "1% and 0%"}, {"measurement": "Population Membrane Permeable-Phenotype (%)", "setting": "[2]; [5]", "value": "0% and 1%"}, {"measurement": "Population Mitochondria Different-Phenotype (%)", "setting": "[2]; [5]", "value": 0, "unit": "%"}, {"measurement": "Population Mitotic Cells (%)", "setting": "[2]; [5]", "value": "28% and 50%"}, {"measurement": "Population Normal (%)", "setting": "[2]; [5]", "value": "98% and 100%"}, {"measurement": "Population Pyknosed Nuclei (%)", "setting": "[2]; [5]", "value": "18% and 8%"}, {"measurement": "Population Tubulin-Different-Phenotype (%)", "setting": "[2]; [5]", "value": "87% and 78%"}, {"measurement": "Population Apoptotic (%)", "setting": "[2]; [6]", "value": "86% and 90%"}, {"measurement": "Population Fragmented Nuclei (%)", "setting": "[2]; [6]", "value": "17% and 7%"}]}
